From ChEMBL document CHEMBL4725383 (Bioorg Med Chem, 2020)
Activity calls are given as the source filed them. The calls are words filed in the database; no cut-off is given here.

Tests used:
[1] = target: T1, Microtubule-associated protein tau (Homo sapiens, UniProt P10636); assay: Displacement of Bis-ANS from solvent exposed hydrophobic site of non-aggregated human full length recombinant tau-441 expressed in Escherichia coli assessed as reduction in fluorescence intensity at 120 uM incubated for 72 hrs by Bis-ANS fluorescence assay
T1 sequence (P10636 whole entry): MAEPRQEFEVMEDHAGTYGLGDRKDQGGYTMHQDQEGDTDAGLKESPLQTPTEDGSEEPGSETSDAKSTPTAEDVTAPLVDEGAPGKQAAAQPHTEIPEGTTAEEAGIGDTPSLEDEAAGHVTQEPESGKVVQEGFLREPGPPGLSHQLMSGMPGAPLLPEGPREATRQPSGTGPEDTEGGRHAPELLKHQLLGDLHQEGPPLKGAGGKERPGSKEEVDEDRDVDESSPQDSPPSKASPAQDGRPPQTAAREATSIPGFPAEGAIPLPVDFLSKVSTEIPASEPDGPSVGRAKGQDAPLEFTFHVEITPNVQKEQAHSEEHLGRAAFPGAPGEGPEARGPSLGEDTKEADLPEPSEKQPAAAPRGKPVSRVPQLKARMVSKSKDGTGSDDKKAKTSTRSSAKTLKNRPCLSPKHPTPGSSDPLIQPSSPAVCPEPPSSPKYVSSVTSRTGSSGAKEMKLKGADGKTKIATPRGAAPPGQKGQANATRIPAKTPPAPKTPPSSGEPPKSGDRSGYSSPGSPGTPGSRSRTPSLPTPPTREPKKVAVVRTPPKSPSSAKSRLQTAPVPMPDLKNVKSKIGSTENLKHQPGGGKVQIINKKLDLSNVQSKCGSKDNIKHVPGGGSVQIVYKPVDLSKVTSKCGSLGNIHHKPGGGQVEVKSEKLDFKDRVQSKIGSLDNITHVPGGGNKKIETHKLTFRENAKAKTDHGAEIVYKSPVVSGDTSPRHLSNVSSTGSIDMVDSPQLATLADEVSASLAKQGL
How it was run: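 Competition control: non-aggregated tau441 (909 μg/mL) is held with compound and without heparin for 72 h at 37 °C. It is then mixed with Bis-ANS (100 μM final) for 60 min at room temperature. Fluorescence is read at 25 °C, ex 350 nm, emission 400–600 nm, and loss of 510 nm signal is taken as Bis-ANS displacement from tau hydrophobic sites.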

[2] = target: T1, Microtubule-associated protein tau; assay: Inhibition of human full length recombinant tau-441 expressed in Escherichia coli assessed as inhibition of heparin-induced protein aggregation by measuring reduction in fluorescence intensity at 5 to 120 uM incubated for 72 hrs by Proteo-stat fluorescence aggregation assay; settings: dose microM 5-120, time 72.0 hrs
How it was run: (§1)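 Recombinant full-length tau441 (19.8 μM final, 909 μg/mL) is aggregated with heparin (4.95 μM final) in pH 6.8 tau buffer (MES, EGTA, NaCl) for 72 h at 37 °C. Compounds are dissolved in DMSO and added at 5, 40, 120 or 250 μM final. A 10 μL aliquot is mixed 10:1 v/v with Proteostat reagent and read at ex 550/em 600 nm. Triplicates. IC50 comes from a sigmoidal dose-response fit.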

[3] = target: T1, Microtubule-associated protein tau; assay: Inhibition of human full length recombinant tau-441 expressed in Escherichia coli assessed as inhibition of heparin-induced beta-sheet formation and protein aggregation by measuring fluorescence intensity at 120 uM incubated for 72 hrs by Proteo-stat fluorescence aggregation assay; how it was run: as §1
[4] = target: T1, Microtubule-associated protein tau; assay: Inhibition of human full length recombinant tau-441 expressed in Escherichia coli assessed as inhibition of heparin-induced protein aggregation by measuring reduction in fluorescence intensity incubated for 72 hrs by Proteo-stat fluorescence aggregation assay
[5] = target: T1, Microtubule-associated protein tau; assay: Inhibition of human full length recombinant tau-441 expressed in Escherichia coli assessed as inhibition of heparin-induced protein aggregation by measuring fluorescence intensity at 120 uM incubated for 72 hrs by Bis-ANS fluorescence assay
How it was run: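 Tau441 (19.8 μM) with heparin (4.95 μM) and compound (120 μM) in DMSO/tau buffer pH 6.8 is aged 72 h at 37 °C. A 10 μL aliquot gets Bis-ANS (100 μM final, from stock in 20 mM Tris pH 7.4) for 60 min at room temperature. Emission is scanned 400–600 nm at 25 °C (ex 350 nm) and the 510 nm intensity is taken. Triplicate measurements.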

[6] = target: T1, Microtubule-associated protein tau; assay: Inhibition of human full length recombinant tau-441 expressed in Escherichia coli assessed as inhibition of heparin-induced protein aggregation by measuring reduction in fibrillization by measuring reduction in short and long filaments and fibrillar network formation at 120 uM incubated for 72 hrs by transmission electron microscopy
[7] = Inhibition of N-terminal His6-tagged human tau K18deltaK280 mutant assessed as inhibition of protein aggregation

Row | inhibition [1] | inhibition [2] | Activity [3] | IC50 ([4]; read-out: IC50) | Activity [5] | inhibition [6] | IC50 [4] | inhibition [5] | SMILES | IC50 [7]
1 | Active | Active | 1000 a.u. | 21 µM | 1000 a.u. | Active |  |  | CCCN(CCN1CCN(c2ccc(-c3ccc(O)c(O)c3)cc2)CC1)[C@H]1CCc2nc(N)sc2C1 | 
2 | inactive | inactive | 7000 a.u. |  |  | inactive | Not Active | inactive | CCCN(CCN1CCN(c2ccc3[nH]c4ccccc4c3c2)CC1)[C@H]1CCc2nc(N)sc2C1 | 
3 |  |  |  |  |  |  |  |  | O=C(O[C@@H]1Cc2c(O)cc(O)cc2O[C@@H]1c1cc(O)c(O)c(O)c1)c1cc(O)c(O)c(O)c1 [EPIGALOCATECHIN GALLATE] | > 200 µM
4 | Active | Active | 1000 a.u. | 25 µM | 1500 a.u. | Active |  |  | CCCN(CCN1CCN(c2ccc(-c3ccc(O)c(O)c3)cc2)CC1)[C@H]1CCc2c(O)cccc2C1 | 
5 | 95% | Active | 1000 a.u. |  | 400 a.u. | Active |  |  | CN(C)c1ccc2nc3ccc(=[N+](C)C)cc-3sc2c1 | 
6 | inactive | inactive | 9000 a.u. |  |  | inactive | Not Active | inactive | CCCN(CCN1CCN(c2ccc(-c3ccccc3)cc2)CC1)[C@H]1CCc2nc(N)sc2C1 | 
